The species entered for experiment [1] is Mus musculus. The experiment can be described thus: Antiautoimmune disease activity in wild type C57BL/6 mouse experimental autoimmune encephalitis model assessed as reduction in disease pathogenicity at 2 ug, […] as single dose measured up to 30 days. The class given is functional, organism-based. In short, it runs like this:
(§1)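 Wild-type B6 mice received 2D2 TCR-transgenic lymphocytes containing 1 × 10^6 Va3.2+Vβ11+ CD4+ T cells via the tail vein. After 24 h, mice were immunized sc in each flank with 200 μg MOG35−55 in incomplete Freund's adjuvant with 200 μg M. tuberculosis. Pertussis toxin was given ip on day 0 and day 2. A single 2 μg dose was mixed into the antigen emulsion at immunization. EAE clinical score was followed; n = 8/group from two experiments, mean ± SEM.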

Experiment [2] relates to Mus musculus. The experiment can be described thus: Immunomodulatory activity in PMA- and ionomycin-stimulated wild type C57BL/6 mouse HMNC cells assessed as reduction in IFN-gamma cytokine in cell culture supernatant at 2 ug, ip administered as single dose measured 22 days post immunization by ELISA relative to vehicle-treated control. It is filed as functional, organism-based. In a few lines: (§2)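 Spinal cord mononuclear cells were isolated at day 22 by Percoll gradient and restimulated 4 h with PMA 50 ng/mL plus ionomycin 1 μg/mL. Supernatant cytokines were measured by sandwich ELISA using capture antibody, biotinylated detection antibody, streptavidin-HRP and TMB. Data are mean ± SD of individual mice, n = 3−4/group.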
(In general: An ELISA detects its analyte on a solid surface through an enzyme-linked reagent.)

The subject of experiment [3] is Mus musculus. The experiment can be described thus: Immunomodulatory activity in PMA- and ionomycin-stimulated wild type C57BL/6 mouse HMNC cells assessed as reduction in IL-17 cytokine in cell culture supernatant at 2 ug, ip administered as single dose measured 22 days post immunization by ELISA relative to vehicle-treated control. The class given is functional, organism-based. In a few lines: as §2

Experiment [4] has as its system Mus musculus. The experiment can be described thus: Immunomodulatory activity in PMA- and ionomycin-stimulated wild type C57BL/6 mouse HMNC cells assessed as inhibition of Th17 differentiation of MOG-specific CD4+ T cells at 2 ug, ip administered as single dose measured 22 days post immunization by brefeldin A staining-based flow cytometric analysis. It is filed as functional, organism-based. In short, it runs like this:
(§3)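 At 22 days post-immunization, mice were perfused with cold PBS. Lumbar spinal cord was minced, digested and homogenized, and mononuclear cells were taken from the 30−70% Percoll interface. Cells were restimulated 4 h with PMA 50 ng/mL and ionomycin 1 μg/mL, with brefeldin A 1 μg/mL for the last 2 h. Cells were surface-stained, fixed in 4% PFA, permeabilized with Triton buffer, stained for CD4, IL-17 and IFN-γ, and analyzed by flow cytometry.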
(In general: A flow cytometer gives signals particle by particle.)

Experiment [5] has as its system Mus musculus. In words: Immunomodulatory activity in PMA- and ionomycin-stimulated wild type C57BL/6 mouse HMNC cells assessed as inhibition of Th1 differentiation of MOG-specific CD4+ T cells at 2 ug, ip administered as single dose measured 22 days post immunization by brefeldin A staining-based flow cytometric analysis. The class given is functional, organism-based. In a few lines:
as §3

In experiment [6] the test system is Mus musculus. In words: Antiautoimmune disease activity in wild type C57BL/6 mouse experimental autoimmune encephalitis model assessed as reduction in mononuclear cells infiltration into white matter at 2 ug, ip administered as single dose measured on day 18 post immunization by H & E staining-based analysis relative to vehicle-treated control. The class given is functional, organism-based.

The species entered for experiment [7] is Mus musculus. In words: Antiautoimmune disease activity in wild type C57BL/6 mouse experimental autoimmune encephalitis model assessed as delay in disease onset at 2 ug, […] as single dose measured up to 30 days. It is filed as functional, organism-based. In a few lines:
as §1

Experiment [8] concerns Mus musculus. In words: In vivo immunomodulatory activity in wild type C57BL/6 mouse assessed as decrease in IL-17 level in serum at 2 ug, iv administered as single dose measured at 12 to 24 hrs. It is filed as functional, organism-based. In short, it runs like this: (§4)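 Mice were given a single intravenous injection of 2 μg glycolipid, and serum was collected at set times after injection. Serum cytokines were measured by sandwich ELISA: plates coated with anti-cytokine antibody and blocked with 1% BSA, serum incubated overnight at 4 °C, then biotinylated antibody, streptavidin-HRP and TMB, with absorbance read at 450 nm.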

The test system of experiment [9] is Mus musculus. In words: In vivo immunomodulatory activity in wild type C57BL/6 mouse assessed as IL-4 level in serum at 2 ug, iv administered as single dose measured at >2 hrs. The class given is functional, organism-based. In a few lines:
as §4

Experiment [10] concerns Mus musculus. The experiment can be described thus: In vivo immunomodulatory activity in wild type C57BL/6 mouse assessed as decrease in IFN-gamma level in serum at 2 ug, iv administered as single dose measured after 12 to 24 hrs. The class given is functional, organism-based. In short, it runs like this:
as §4

Experiment [11] concerns Mus musculus. The experiment can be described thus: In vivo immunomodulatory activity in wild type C57BL/6 mouse assessed as IL-4 level in serum at 2 ug, iv administered as single dose measured at 2 hrs. The class given is functional, organism-based. In a few lines: as §4
In experiment [12] the test system is HMNC. In words: Immunomodulatory activity in wild type C57BL/6 mouse HMNC cells assessed as reduction in IL-17 secretion at 25 nM after 72 hrs by ELISA. It is filed as functional, cell-based. In short, it runs like this:
(§5)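 Hepatic mononuclear cells from C57BL/6 mice were isolated on Percoll and grown in RPMI-1640 with 10% FBS, L-glutamine and 2-mercaptoethanol. Cells (2 × 10^5) were stimulated 72 h with 25 nM glycolipid. Supernatant cytokines were measured by sandwich ELISA: overnight 4 °C sample incubation, biotinylated antibody, streptavidin-HRP, TMB, A450. Assays were run in triplicate and repeated 2−3 times; mean ± SD.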

Experiment [13] relates to HMNC. The experiment can be described thus: Immunomodulatory activity in wild type C57BL/6 mouse HMNC cells assessed as reduction in IFN-gamma secretion at 25 nM after 72 hrs by ELISA. The class given is functional, cell-based. In short, it runs like this: as §5
In experiment [14] the test system is HMNC. The experiment can be described thus: Immunomodulatory activity in wild type C57BL/6 mouse HMNC cells assessed as increase in IL-4 secretion at 25 nM after 72 hrs by ELISA. The class given is functional, cell-based. In a few lines:
as §5

Structures are written as SMILES. Active and inactive are the calls of the source. No cut-off for these calls is given here.

On to `CCCCCCCCCCCCCCCCCCCCCCCCCC(=O)N[C@@H](CO[C@H]1O[C@H](CO)[C@H](O)[C@H](O)[C@H]1O)[C@H](O)[C@H](O)c1cnn(CCCc2ccc(CCCC)cc2)c1`, for which the outcome in experiment [1], in experiment [2], in experiment [3], in [4], in experiment [5] and in experiment [6] was Active. For the same compound, the outcome in [7], in experiment [8], in experiment [11], in experiment [12], in experiment [13] and in experiment [14] was Active. Besides, the outcome in experiment [9] and in experiment [10] was inactive.
`CCCCCCCCCCCCCCCCCCCCCCCCCC(=O)N[C@@H](CO[C@H]1O[C@H](CO)[C@H](O)[C@H](O)[C@H]1O)[C@H](O)[C@H](O)c1cnn(CCCCCCc2ccc(C)cc2)c1`: the outcome in experiment [12], in experiment [13] and in [14] was Active.
On to `CCCCCCCCCCCCCCCCCCCCCCCCCC(=O)N[C@@H](CO[C@H]1O[C@H](CO)[C@H](O)[C@H](O)[C@H]1O)[C@H](O)[C@H](O)c1cnn(CCCCCCCc2ccccc2)c1`, for which the result in [12], in experiment [13] and in experiment [14] was Active.
In the case of `CCCCCCCCCCCCCCCCCCCCCCCCCC(=O)N[C@@H](CO[C@H]1O[C@H](CO)[C@H](O)[C@H](O)[C@H]1O)[C@H](O)[C@H](O)CCCCCCCCCCCCCC`, the outcome in experiment [1] and in [11] was Active. In addition, the result in experiment [2], in experiment [3], in [4], in [5], in experiment [7] and in [9] was inactive. Further, in experiment [10], the result was inactive.
Consider `CCCCCCCCCCCCCCCCCCCCCCCCCC(=O)N[C@@H](CO[C@H]1O[C@H](CO)[C@H](O)[C@H](O)[C@H]1O)[C@H](O)[C@H](O)c1cnn(CCCCc2ccc(CCC)cc2)c1`, for which the result in [12], in [13] and in experiment [14] was Active.
For the compound `CCCCCCCCCCCCCCCCCCCCCCCCCC(=O)N[C@@H](CO[C@H]1O[C@H](CO)[C@H](O)[C@H](O)[C@H]1O)[C@H](O)[C@H](O)c1cnn(Cc2ccc(CCCCCC)cc2)c1`, the outcome in experiment [12], in [13] and in [14] was Active.
With `CCCCCCCCCCCCCCCCCCCCCCCCCC(=O)N[C@@H](CO[C@H]1O[C@H](CO)[C@H](O)[C@H](O)[C@H]1O)[C@H](O)[C@H](O)c1cnn(CCCCCc2ccc(CC)cc2)c1`, the outcome in [12], in experiment [13] and in experiment [14] was Active.
For `CCCCCCCCCCCCCCCCCCCCCCCCCC(=O)N[C@@H](CO[C@H]1O[C@H](CO)[C@H](O)[C@H](O)[C@H]1O)[C@H](O)[C@H](O)c1cnn(CCc2ccc(CCCCC)cc2)c1`, the outcome in experiment [12], in experiment [13] and in [14] was inactive.

The record behind these values is ChEMBL document CHEMBL2429747, “Synthesis and biological evaluation of α-galactosylceramide analogues with heteroaromatic rings and varying positions of a phenyl group in the sphingosine backbone” (J Med Chem, 2013).
